Test results taken from ChEMBL document CHEMBL1134786, “Novel potent inhibitors of lipid peroxidation with protective effects against reperfusion arrhythmias” (J Med Chem, 2001).

Assays:
[1] = species: Rattus norvegicus; test: Effect on in vitro myocardial electrical activity (arrhythmia score) at 5 uM; type: functional, Myocardium
[2] = species: Rattus norvegicus; test: Effect on in vitro accumulation of MDA content in heart, at conc of 5 uM; type: functional
[3] = species: Rattus norvegicus; test: Evaluated for the interaction with 0.2 mM of the stable free radical DPPH.; type: functional
Procedure, shortened: (§1)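 Compounds were reacted with the stable free radical DPPH at 0.2 mM. The IC50 (mM) is the concentration that reacts with half of the radical.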

[4] = species: Rattus norvegicus; test: Inhibition of in vitro peroxidation (LP) of rat Hepatic microsomal membrane lipid; type: functional
Procedure, shortened: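 Rat liver microsomal membranes were subjected to lipid peroxidation induced by ferrous ions and ascorbate. Values are mean ± SEM, n = 3.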

[5] = species: Rattus norvegicus; test: Effect of compound on in vitro accumulation of MDA content in heart at concentration of 5 uM; type: functional
[6] = species: Rattus norvegicus; test: The compound was evaluated for the interaction with 0.2 mM of the stable free radical DPPH; type: functional; procedure, shortened: as §1

| Structure (SMILES) | Arrhythmia score [1] | MDA content [2] | IC50 [3] [µM] | IC50 [4] [µM] | MDA content [5] | IC50 [6] [µM] |
| --- | --- | --- | --- | --- | --- | --- |
| O=C(O)CCCCC1CCSS1 (stereo not drawn) [LIPOIC ACID, ALPHA] | 6.3 | 1.03 µM (g of tissue)-1 | > 400 | > 1000 | – | – |
| Cc1c(C)c2c(c(C)c1O)CCC(C)(C(=O)O)O2 (stereo not given) [TROLOX] | 3.15 | – | – | 24.8 | 1.07 uM (g of tissue)-1 | 45 |
| Cc1c(C)c2c(c(C)c1O)CCC(C)(C(=O)Nc1ccc3c(c1)Cc1cc(NC(=O)CCCCC4CCSS4)ccc1-3)O2 (stereo not given) | – | – | 20 | 2.58 | – | – |
